Experimental data reported in ChEMBL document CHEMBL3286357, “Design, synthesis and pharmacological evaluation of novel substituted quinoline-2-carboxamide derivatives as human dihydroorotate dehydrogenase (hDHODH) inhibitors and anticancer agents” (Eur J Med Chem, 2014).
pIC50: −log10 of the molar value.

What was measured:
A-375 [1] = assay: Antiproliferative activity against human A375 cells at 11.11 ug/ml for 24 hrs by MTT assay; format: functional; conditions: A-375, 24 h
In short: (§1)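 HEP-3B or A-375 cells were grown in DMEM with 10% FBS, 5% HBSS, penicillin, streptomycin and amphotericin B at 37 C and 5% CO2. Cells were seeded at 2 × 10^4 per well and preincubated for 24 h. They were then exposed to ten 1:3 serial dilutions from a top concentration of 100, made from 2% DMSO stocks. MTT was added for 3 h, formazan was dissolved in DMSO, and A550 was read. Wells were run in triplicate across three independent experiments. IC50 came from dose-response curves.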

[2] = Antiproliferative activity against human Hep3B cells at 0.02 ug/ml for 24 hrs by MTT assay; format: functional, Hep 3B2; in short: as §1
[3] = Antiproliferative activity against human Hep3B cells at 33.33 ug/ml for 24 hrs by MTT assay; format: functional, Hep 3B2; in short: as §1
[4] = Antiproliferative activity against human Hep3B cells at 11.11 ug/ml for 24 hrs by MTT assay; format: functional, Hep 3B2; in short: as §1
[5] = Antiproliferative activity against human Hep3B cells at 0.01 ug/ml for 24 hrs by MTT assay; format: functional, Hep 3B2; in short: as §1
A-375 [6] = assay: Antiproliferative activity against human A375 cells at 3.7 ug/ml for 24 hrs by MTT assay; format: functional; conditions: A-375, 24 h; in short: as §1
A-375 [7] = assay: Antiproliferative activity against human A375 cells at 0.41 ug/ml for 24 hrs by MTT assay; format: functional; conditions: A-375, 24 h; in short: as §1
A-375 [8] = assay: Antiproliferative activity against human A375 cells at 0.05 ug/ml for 24 hrs by MTT assay; format: functional; conditions: A-375, 24 h; in short: as §1
[9] = Antiproliferative activity against human Hep3B cells at 0.41 ug/ml for 24 hrs by MTT assay; format: functional, Hep 3B2; in short: as §1
A-375 [10] = assay: Antiproliferative activity against human A375 cells at 0.02 ug/ml for 24 hrs by MTT assay; format: functional; conditions: A-375, 24 h; in short: as §1
[11] = Antiproliferative activity against human Hep3B cells at 0.14 ug/ml for 24 hrs by MTT assay; format: functional, Hep 3B2; in short: as §1
[12] = Antiproliferative activity against human Hep3B cells at 3.7 ug/ml for 24 hrs by MTT assay; format: functional, Hep 3B2; in short: as §1
A-375 [13] = assay: Antiproliferative activity against human A375 cells at 100 ug/ml for 24 hrs by MTT assay; format: functional; conditions: A-375, 24 h; in short: as §1
[14] = Antiproliferative activity against human Hep3B cells at 100 ug/ml for 24 hrs by MTT assay; format: functional, Hep 3B2; in short: as §1
A-375 [15] = assay: Antiproliferative activity against human A375 cells at 0.14 ug/ml for 24 hrs by MTT assay; format: functional; conditions: A-375, 24 h; in short: as §1
HEP-3B (human hepatoma) = assay: Antiproliferative activity against human Hep3B cells for 24 hrs by MTT assay
[16] = Antiproliferative activity against human Hep3B cells at 0.05 ug/ml for 24 hrs by MTT assay; format: functional, Hep 3B2; in short: as §1
[17] = Antiproliferative activity against human Hep3B cells at 1.23 ug/ml for 24 hrs by MTT assay; format: functional, Hep 3B2; in short: as §1
A-375 [18] = assay: Antiproliferative activity against human A375 cells at 0.01 ug/ml for 24 hrs by MTT assay; format: functional; conditions: A-375, 24 h; in short: as §1
A-375 (human melanoma) = assay: Antiproliferative activity against human A375 cells for 24 hrs by MTT assay; conditions: A-375, 24 h
[19] = Retention time of compound by HPLC analysis; format: physicochemical
A-375 [20] = assay: Antiproliferative activity against human A375 cells at 1.23 ug/ml for 24 hrs by MTT assay; format: functional; conditions: A-375, 24 h; in short: as §1
A-375 [21] = assay: Antiproliferative activity against human A375 cells at 33.33 ug/ml for 24 hrs by MTT assay; format: functional; conditions: A-375, 24 h; in short: as §1

Row | SMILES | inhibition at 11.11 µg/mL (A-375 [1]) | inhibition at 0.02 µg/mL [2] | inhibition at 33.33 µg/mL [3] | inhibition at 11.11 µg/mL [4] | inhibition at 0.01 µg/mL [5] | inhibition at 3.7 µg/mL (A-375 [6]) | inhibition at 0.41 µg/mL (A-375 [7]) | inhibition at 0.05 µg/mL (A-375 [8]) | inhibition at 0.41 µg/mL [9] | inhibition at 0.02 µg/mL (A-375 [10]) | inhibition at 0.14 µg/mL [11] | inhibition at 3.7 µg/mL [12] | inhibition at 100 µg/mL (A-375 [13]) | inhibition at 100 µg/mL [14] | inhibition at 0.14 µg/mL (A-375 [15]) | pIC50 (HEP-3B (human hepatoma)) | inhibition at 0.05 µg/mL [16] | inhibition at 1.23 µg/mL [17] | inhibition at 0.01 µg/mL (A-375 [18]) | pIC50 (A-375 (human melanoma)) | also measured
1 | Cc1c(C(=O)Nc2c(F)cc(-c3cccc(F)c3)cc2F)nc2ccc(F)cc2c1O | 16.2% | 0.35% | 41.2% | 31.3% | -0.12% | 7.85% | 0.86% | 0.05% | 4.85% | -0.13% | 2.65% | 22.3% | 51.3% | 75.2% | 0% | 4.19 | 1.25% | 15.3% | -0.35% | < 4.00 | Retention_time [19]: 6.9 min; inhibition at 1.23 µg/mL (A-375 [20]): 2.34%; inhibition at 33.33 µg/mL (A-375 [21]): 28.8%
2 | CCOc1ccc2nc(C(=O)Nc3c(F)cc(-c4cccc(F)c4)cc3F)c(C)c(O)c2c1 | 15.3% | -0.32% | 11.2% | 2.03% | -0.5% | 4.56% | 2.05% | 1.02% | 0.26% | 0.68% | 0.01% | 1.56% | 37.9% | 33.2% | 1.54% | < 4.00 | -0.04% | 1.03% | 0.23% | < 4.00 | Retention_time [19]: 7.2 min; inhibition at 1.23 µg/mL (A-375 [20]): 2.96%; inhibition at 33.33 µg/mL (A-375 [21]): 16.3%
3 | Cc1c(C(=O)Nc2c(F)cc(-c3cccc(F)c3)cc2F)nc2ccc(OC(F)(F)F)cc2c1O | 11.3% | 0.67% | 41.2% | 37.9% | 0.32% | 2.06% | 1.02% | -0.13% | 5.62% | -0.35% | 2.01% | 26.4% | 25.6% | 80.3% | 0.06% | 4.42 | 1.05% | 17.2% | -0.68% | 4.07 | Retention_time [19]: 6.3 min; inhibition at 1.23 µg/mL (A-375 [20]): 1.57%; inhibition at 33.33 µg/mL (A-375 [21]): 12.3%
4 | Cc1c(C(=O)Nc2ccc(-c3ccccc3)cc2)nc2ccccc2c1O | 26.5% | 1.05% | 46.2% | 38.3% | 0.23% | 17.2% | 2.65% | 1.05% | 9.34% | 0.06% | 3.02% | 21.5% | 52.3% | 84.2% | 1.98% | 4.12 | 1.68% | 14.2% | -0.11% | 4.43 | Retention_time [19]: 6.9 min; inhibition at 1.23 µg/mL (A-375 [20]): 4.56%; inhibition at 33.33 µg/mL (A-375 [21]): 34.3%
5 | Cc1ccc2nc(C(=O)Nc3c(F)cc(-c4cccc(F)c4)cc3F)c(C)c(C(=O)O)c2c1 | 19.2% | 1.05% | 41.2% | 35.6% | 0.36% | 9.25% | 1.53% | 0.35% | 15.2% | 0.02% | 6.34% | 31.3% | 37.3% | 75.2% | 0.98% | 4.58 | 2.11% | 21.3% | -1.05% | 4.50 | Retention_time [19]: 7 min; inhibition at 1.23 µg/mL (A-375 [20]): 3.65%; inhibition at 33.33 µg/mL (A-375 [21]): 26.3%
6 | CCc1ccc2nc(C(=O)Nc3c(F)cc(-c4cccc(F)c4)cc3F)c(C)c(C(=O)O)c2c1 | 38.9% | -0.05% | 36.2% | 27.2% | -0.25% | 26.7% | 6.12% | 0.95% | 1.68% | -0.12% | 0.68% | 15.2% | 71.3% | 64.3% | 2.45% | 4.24 | 0% | 4.52% | -0.45% | 4.77 | Retention_time [19]: 6.8 min; inhibition at 1.23 µg/mL (A-375 [20]): 17.7%; inhibition at 33.33 µg/mL (A-375 [21]): 47.1%
7 | COc1ccc2nc(C(=O)Nc3c(F)cc(-c4cccc(F)c4)cc3F)c(C)c(C(=O)O)c2c1 | 35.2% | -0.57% | 7.24% | 2.34% | -0.68% | 24.6% | 3.87% | 1.05% | 0.68% | 0.13% | 0.02% | 1.62% | 58.7% | 28.3% | 2.06% | < 4.00 | -0.66% | 1.05% | 0.05% | 4.84 | Retention_time [19]: 6.9 min; inhibition at 1.23 µg/mL (A-375 [20]): 10.2%; inhibition at 33.33 µg/mL (A-375 [21]): 44.5%
8 | Cc1c(C(=O)Nc2ccc(-c3ccccc3)cc2)nc2ccccc2c1C(=O)O | 20.3% | -0.35% | 11.2% | 3.25% | -0.68% | 16.3% | 2.38% | 0.87% | 0.98% | 0.12% | 0.03% | 2.31% | 50.3% | 44.4% | 1.56% | < 4.00 | -0.12% | 1.25% | -0.35% | 4.08 | Retention_time [19]: 6.8 min; inhibition at 1.23 µg/mL (A-375 [20]): 7.65%; inhibition at 33.33 µg/mL (A-375 [21]): 25.6%
9 | Cc1c(-c2ccc(-c3ccccc3F)cc2)nc2ccc(F)cc2c1C(=O)O [BREQUINAR SODIUM] | 46.6% | 0.65% | 52.3% | 46% | 0.23% | 33.2% | 18.4% | 2.65% | 15.3% | 1.02% | 4.52% | 34.2% | 74.6% | 68.3% | 3.48% | 5.09 | 2.05% | 21.4% | 0.18% | 4.99 | inhibition at 1.23 µg/mL (A-375 [20]): 26.3%; inhibition at 33.33 µg/mL (A-375 [21]): 59.7%
10 | COc1cccc2c1C(=O)c1c(O)c3c(c(O)c1C2=O)C[C@@](O)(C(=O)CO)C[C@@H]3O[C@H]1C[C@H](N)[C@H](O)[C@H](C)O1 [DOXORUBICIN] | 50.6% | 0.95% | 32.3% | 30.1% | 0.25% | 11.6% | -12.5% | -27.6% | 11.4% | 30.2% | 3.35% | 24.2% | 88.4% | 76.3% | -18.5% | 5.20 | 1.56% | 18.4% | -35.6% | 4.88 | inhibition at 1.23 µg/mL (A-375 [20]): -10.3%; inhibition at 33.33 µg/mL (A-375 [21]): 69.9%
